According to ChEMBL document CHEMBL2010740, “Synthesis and evaluation of 2-amido-3-carboxamide thiophene CB₂ receptor agonists for pain management” (Bioorg Med Chem Lett, 2012):
Active and inactive are the calls of the source.

Assays:
Rattus norvegicus [1] = assay: Neurotoxicity in ip dosed rat assessed as decrease in spontaneous locomotory activity after 30 mins; assay type: toxicity, organism-based; conditions: in vivo, 0.5 h
In short: (§1)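 Spontaneous horizontal locomotor activity in rats. Compound was given intraperitoneally 30 min before testing.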

[2] = Tmax in rat at 10 umol/kg, po; assay type: ADME, organism-based; conditions: in vivo
Cannabinoid receptor 2 [3] = target: T1, Cannabinoid receptor 2 (Homo sapiens, UniProt P34972); assay: Agonist activity at human recombinant CB2 receptor expressed in HEK293 cells co-expressing chimeric Gaq/o protein by FLIPR assay; assay type: functional, cell-based
T1 sequence (P34972 whole entry): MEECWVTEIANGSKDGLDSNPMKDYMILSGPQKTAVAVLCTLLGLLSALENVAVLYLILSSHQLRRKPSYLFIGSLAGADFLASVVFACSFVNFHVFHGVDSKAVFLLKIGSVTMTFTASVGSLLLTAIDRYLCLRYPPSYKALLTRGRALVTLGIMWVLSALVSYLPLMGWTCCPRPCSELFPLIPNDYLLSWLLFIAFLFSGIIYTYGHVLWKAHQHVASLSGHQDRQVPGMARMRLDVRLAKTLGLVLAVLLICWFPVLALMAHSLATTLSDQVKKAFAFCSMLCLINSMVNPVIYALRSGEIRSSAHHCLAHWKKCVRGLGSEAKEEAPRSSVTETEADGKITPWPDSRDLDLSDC
In short: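 FLIPR functional assay in HEK 293 cells stably co-expressing chimeric Gαq/o protein and the CB receptor. Net peak evoked response was compared with the peak response to CP-55,940.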

[4] = Cmax in rat at 10 umol/kg, po; assay type: ADME, organism-based; design: dose 10 umol/kg, route oral; conditions: in vivo
Cannabinoid receptor 1 [5] = target: T2, Cannabinoid receptor 1 (Homo sapiens, UniProt P21554); assay: Agonist activity at human recombinant CB1 receptor expressed in HEK293 cells assessed as inhibition of forskolin-induced cAMP production after 20 mins by ELISA; assay type: functional, cell-based
T2 sequence (P21554 whole entry): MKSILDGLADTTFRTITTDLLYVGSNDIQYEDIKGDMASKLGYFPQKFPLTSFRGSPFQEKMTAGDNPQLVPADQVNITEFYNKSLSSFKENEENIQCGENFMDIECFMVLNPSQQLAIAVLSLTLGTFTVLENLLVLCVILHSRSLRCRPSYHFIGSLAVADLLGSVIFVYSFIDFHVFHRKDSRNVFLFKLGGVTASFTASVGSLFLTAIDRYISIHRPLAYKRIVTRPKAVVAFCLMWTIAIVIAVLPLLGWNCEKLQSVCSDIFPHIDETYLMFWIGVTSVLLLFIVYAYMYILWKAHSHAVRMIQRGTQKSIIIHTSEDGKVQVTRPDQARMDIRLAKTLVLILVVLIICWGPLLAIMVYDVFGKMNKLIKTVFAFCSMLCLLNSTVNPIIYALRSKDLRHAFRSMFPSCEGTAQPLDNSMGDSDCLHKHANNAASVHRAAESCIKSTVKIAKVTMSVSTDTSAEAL
In short: (§2)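 cAMP assay in HEK 293 cells stably expressing the relevant CB receptor, with a fixed concentration of forskolin. cAMP was quantified by ELISA. Activation is given as percent of the CP-55,940 control response.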

Cannabinoid receptor 1 [6] = target: Cannabinoid receptor 1 (Rattus norvegicus, UniProt P20272); assay: Displacement of [3H]CP-55940 from rat recombinant CB1 receptor expressed in CHO cells after 90 mins; assay type: cell-based
Cannabinoid receptor 1 (Rattus norvegicus, UniProt P20272), sequence (P20272 whole entry): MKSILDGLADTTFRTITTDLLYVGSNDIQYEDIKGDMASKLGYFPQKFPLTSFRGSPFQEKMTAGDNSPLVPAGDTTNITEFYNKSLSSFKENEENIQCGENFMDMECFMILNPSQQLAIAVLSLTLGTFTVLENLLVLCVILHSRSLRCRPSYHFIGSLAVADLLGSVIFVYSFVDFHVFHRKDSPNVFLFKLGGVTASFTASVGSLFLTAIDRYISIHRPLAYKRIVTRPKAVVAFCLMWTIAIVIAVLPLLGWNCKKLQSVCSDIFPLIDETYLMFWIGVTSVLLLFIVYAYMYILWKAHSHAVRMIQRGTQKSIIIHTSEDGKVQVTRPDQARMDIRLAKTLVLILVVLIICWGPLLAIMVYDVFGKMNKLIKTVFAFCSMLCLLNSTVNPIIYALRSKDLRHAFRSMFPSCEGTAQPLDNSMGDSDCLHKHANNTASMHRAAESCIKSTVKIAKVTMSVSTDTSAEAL
In short: (§3)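 Competitive binding: [³H]CP-55,940 displaced from membranes of HEK 293 cells stably transfected with human or rat CB₂, or CHO cells stably transfected with human or rat CB₁. Reported as pKi. Determinations >2 (duplicate of duplicate).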

[7] = Oral bioavailability in rat at 10 umol/kg; assay type: ADME, organism-based; conditions: in vivo
Rattus norvegicus [8] = assay: Analgesic activity in rat complete Freund's adjuvant model of chronic inflammatory pain assessed as reduction in thermal hyperalgesia at 3 umol/kg, ip administered 48 hrs after CFA-challenge measured after 60 mins; assay type: functional, organism-based
Rattus norvegicus [9] = assay: Analgesic activity in rat chronic constriction injury model of neuropathic pain assessed as reduction in mechanical allodynia at 10 umol/kg, ip administered 2 weeks post-surgery measured after 30 mins; assay type: functional; design: scale not given: the % may be the effect or the level left
[10] = Cmax in rat at 10 umol/kg, ip; assay type: ADME, organism-based; design: dose 10 umol/kg, route intraperitoneal; conditions: in vivo
[11] = Plasma clearance in rat at 3 umol/kg, iv; assay type: ADME, organism-based
Rattus norvegicus [12] = assay: Analgesic activity in rat spinal nerve ligation model of neuropathic pain assessed as […] at 10 umol/kg, ip administered 2 weeks post-surgery measured after 30 mins; assay type: functional; design: scale not given: the % may be the effect or the level left
In short: (§4)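 Rat spinal nerve ligation (Chung) neuropathic pain model. Dosing was intraperitoneal, two weeks after surgery and 30 min before testing. Read-out was mechanical allodynia (paw withdrawal threshold), given as a dose–response.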

Rattus norvegicus [13] = assay: Analgesic activity in ip dosed rat spinal nerve ligation model of neuropathic pain assessed as […] administered 2 weeks post-surgery measured after 30 mins; assay type: functional, organism-based; in short: as §4
[14] = AUC in rat at 10 umol/kg, po; assay type: ADME, organism-based; conditions: plasma
Rattus norvegicus [15] = assay: Analgesic activity in rat complete Freund's adjuvant model of chronic inflammatory pain assessed as latency in paw withdrawal at 100 umol/kg, po administered 48 hrs after CFA-challenge measured after 60 mins; assay type: functional
[16] = Half life in rat at 10 umol/kg, po; assay type: ADME, organism-based; conditions: in vivo
[17] = target: T3, Cannabinoid receptor 2 (Rattus norvegicus) (UniProt Q9QZN9); assay: Agonist activity at rat recombinant CB2 receptor expressed in HEK293 cells assessed as inhibition of forskolin-induced cAMP production after 20 mins by ELISA relative to CP55940; assay type: functional, cell-based; in short: as §2
T3 sequence (whole entry): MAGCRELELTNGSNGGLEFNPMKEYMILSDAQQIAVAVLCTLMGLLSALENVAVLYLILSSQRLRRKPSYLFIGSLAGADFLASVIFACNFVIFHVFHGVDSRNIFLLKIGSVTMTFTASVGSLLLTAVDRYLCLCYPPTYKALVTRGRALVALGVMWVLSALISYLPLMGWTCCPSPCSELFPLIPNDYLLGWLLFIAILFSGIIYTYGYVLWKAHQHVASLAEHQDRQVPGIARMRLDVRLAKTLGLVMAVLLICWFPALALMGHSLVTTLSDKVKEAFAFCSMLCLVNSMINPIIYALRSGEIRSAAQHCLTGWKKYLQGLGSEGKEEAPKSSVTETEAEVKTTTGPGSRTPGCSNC

Rattus norvegicus [18] = assay: Neurotoxicity in rat assessed as decrease in spontaneous locomotory activity at 10 umol/kg, ip after 30 mins; assay type: toxicity, organism-based; design: scale not given: the % may be the effect or the level left; conditions: in vivo, 0.5 h; in short: as §1
Cannabinoid receptor 2 [19] = target: T4, Cannabinoid receptor 2 (Rattus norvegicus, UniProt Q9QZN9); assay: Displacement of [3H]CP-55940 from rat recombinant CB2 receptor expressed in HEK293 cells after 90 mins; assay type: cell-based; in short: as §3
T4 sequence (Q9QZN9 whole entry): T3 sequence (whole entry)

Cannabinoid receptor 2 [20] = target: T4, Cannabinoid receptor 2; assay: Agonist activity at rat recombinant CB2 receptor expressed in HEK293 cells assessed as inhibition of forskolin-induced cAMP production after 20 mins by ELISA; assay type: functional, cell-based; in short: as §2
[21] = Half life in rat at 10 umol/kg, ip; assay type: ADME, organism-based; conditions: in vivo
Cannabinoid receptor 1 [22] = target: T2, Cannabinoid receptor 1; assay: Displacement of [3H]CP-55940 from human recombinant CB1 receptor expressed in CHO cells after 90 mins; assay type: cell-based; in short: as §3
[23] = Volume of distribution during terminal phase in rat at 3 umol/kg, iv; assay type: ADME, organism-based; conditions: in vivo, read-out: Vbeta
Rattus norvegicus [24] = assay: Neurotoxicity in rat assessed as decrease in spontaneous locomotory activity at 30 umol/kg, ip after 30 mins; assay type: toxicity, organism-based; design: scale not given: the % may be the effect or the level left; conditions: in vivo, 0.5 h; in short: as §1
Rattus norvegicus [25] = assay: Analgesic activity in ip dosed rat chronic constriction injury model of neuropathic pain assessed as reduction in mechanical allodynia administered 2 weeks post-surgery measured after 30 mins; assay type: functional, organism-based
Cannabinoid receptor 2 [26] = target: T1, Cannabinoid receptor 2; assay: Agonist activity at human recombinant CB2 receptor expressed in HEK293 cells assessed as inhibition of forskolin-induced cAMP production after 20 mins by ELISA; assay type: functional, cell-based; in short: as §2

CCCNC(=O)c1c(NC(=O)C23CC4CC(CC2C4)C3)sc2c1CCOC2
Activity (Rattus norvegicus [1]): Dose-dependent effect
Tmax [2]: 1.2 h
IC50 (Cannabinoid receptor 2 [3]): 70.8 nM
Cmax [4]: 39 ng/mL
IC50 (Cannabinoid receptor 1 [5]): 3470 nM
Ki (Cannabinoid receptor 1 [6]): 302 nM
bioavailability [7]: 11%
Activity (Rattus norvegicus [8]): Active
Activity (Rattus norvegicus [9]): 55%
Cmax [10]: 150 ng/mL
clearance [11]: 63.3 mL/min/kg
Activity (Rattus norvegicus [12]): 29%
Activity (Rattus norvegicus [13]): Dose-dependent effect
AUC [14]: 123 ng·h/mL
Activity (Rattus norvegicus [15]): 58%
half-life [16]: 1.6 h
Imax [17]: 72%
Activity (Rattus norvegicus [18]): 18%
Ki (Cannabinoid receptor 2 [19]): 33.9 nM
IC50 (Cannabinoid receptor 2 [20]): 9.33 nM
half-life [21]: 6.7 h
Ki (Cannabinoid receptor 1 [22]): 1550 nM
Vd [23]: 8.7 L/kg
Activity (Rattus norvegicus [24]): 50%
Activity (Rattus norvegicus [25]): Dose-dependent effect
IC50 (Cannabinoid receptor 2 [26]): 1.95 nM
